Legend:
Mus musculus [1] = test: Anticonvulsant potency using the intravenous-BIC (bicuculline) test in mice; assay type: functional
Procedure, shortened: (§1)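 Male Crl:CD-1(ICR)BR mice (22-24 g) were dosed orally at 5 mL/kg 60 min before bicuculline 0.6 mg/kg, a dose giving tonic extensor convulsions in at least 97% of vehicle-treated mice. Protection from tonic extension was scored for each mouse. ED50 (95% confidence interval) was obtained by probit analysis, with 10-20 animals per dose.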

Mus musculus [2] = test: Compound was tested for anticonvulsant potency using the intravenous-BIC (bicuculline) test in mice; 3 out of 20 mice exhibited anticonvulsant activity; assay type: functional
Mus musculus [3] = test: Compound was tested for anticonvulsant potency using the intravenous-BIC (bicuculline) test in mice; 0 out of 20 mice exhibited anticonvulsant activity; assay type: functional
Mus musculus [4] = test: Compound was tested for anticonvulsant potency using the intravenous-BIC (bicuculline) test in mice; 2 out of 20 mice exhibited anticonvulsant activity; assay type: functional
Mus musculus [5] = test: Compound was tested for anticonvulsant potency using the intravenous-BIC (bicuculline) test in mice; compound at 200 mg/kg induced impaired gait, loss of the righting reflex, and impaired breathing; assay type: functional; procedure, shortened: as §1
Mus musculus [6] = test: Compound was tested for anticonvulsant potency using the intravenous-BIC (bicuculline) test in mice; 7 out of 20 mice exhibited anticonvulsant activity; assay type: functional
Mus musculus [7] = test: Compound was tested for anticonvulsant potency using the intravenous-BIC (bicuculline) test in mice; 2 out of 10 mice exhibited anticonvulsant activity; assay type: functional
Mus musculus [8] = species: Mus musculus; test: Anticonvulsant potency using the maximal electroshock test in mice; assay type: functional
Procedure, shortened: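 Male mice received intra-aural shocks through clip electrodes (0.7 s, 28 mA, 80 Hz pulse train, 0.4 ms pulses), a stimulus giving hindlimb tonic extension in at least 97% of controls. Compound was given orally 60 min or ip 30 min beforehand, at 5 mL/kg. Protection meant complete suppression of the hindlimb tonic extensor component. ED50 (95% confidence interval) was obtained by probit analysis, with 10-20 animals per dose.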

[9] = Toxicity using neurological impairment measured by rotarod test in mice; settings: mouse, in vivo
Procedure, shortened: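 Trained male Crl:CD-1(ICR)BR mice (22-24 g) were dosed orally at 5 mL/kg 60 min before testing on a 3-cm rod rotating at 10 rpm. Falls during a 2-min period were counted. TD50, the dose making 50% of animals fall, was calculated by probit analysis, with 10-20 animals per dose.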

Mus musculus [10] = test: Compound was tested for anticonvulsant potency using the 3-MPA (3-mercaptopropionic acid) test in mice upon peroral administration; assay type: functional; settings: po
Procedure, shortened: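 Male Crl:CD-1(ICR)BR mice (22-24 g) were dosed orally at 5 mL/kg 60 min before 3-mercaptopropionic acid 60 mg/kg sc, a dose convulsing at least 97% of vehicle-treated mice. The end point was hindlimb tonic extension. ED50 (95% confidence interval) was obtained by probit analysis, with 10-20 animals per dose.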

Mus musculus [11] = species: Mus musculus; test: Compound was tested for toxicity using neurological impairment measured by rotarod test in mice; assay type: functional
Procedure, shortened: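 Trained male Crl:CD-1(ICR)BR mice, 22-24 g, dosed orally 60 min before being placed on a 3-cm rod turning at 10 rpm. Mice falling during a 2-min test were counted. Dosing volume 5 mL/kg, 10-20 animals/dose. TD50, the dose making 50% fall, by probit analysis with 95% confidence interval. Some values given as fraction affected at one dose.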

Mus musculus [12] = test: Anticonvulsant potency using the PTX (picrotoxin) test in mice by peroral administration; assay type: functional; settings: po
Mus musculus [13] = test: Compound was tested for anticonvulsant potency using the STRY (strychnine) test in mice upon peroral administration; assay type: functional; settings: po
Mus musculus [14] = test: Compound was tested for anticonvulsant potency using the intravenous-BIC (bicuculline) test in mice; 5 out of 20 mice exhibited anticonvulsant activity; assay type: functional
Mus musculus [15] = test: Compound was tested for anticonvulsant potency using the intravenous-BIC (bicuculline) test in mice; 4 out of 20 mice exhibited anticonvulsant activity; assay type: functional

| Compound | ED50 (Mus musculus [1]) [mg/kg] | ED50 (Mus musculus [8]) [mg/kg] | also measured |
| --- | --- | --- | --- |
| NC(=O)CNCCc1ccc(OCc2cccc(Cl)c2)cc1 | 192 |  |  |
| CCOC(=O)CNCc1ccc(OCc2cccc(Cl)c2)cc1 |  |  | ED50 (Mus musculus [2]): > 400 mg/kg |
| C[C@@H](NCc1ccc(OCc2cccnc2)cc1)C(N)=O |  |  | ED50 (Mus musculus [3]): > 400 mg/kg |
| CNC(=O)[C@@H](CC(C)C)NCc1ccc(OCc2ccccc2)cc1 | 192 |  |  |
| CNC(=O)[C@@H](Cc1ccccc1)NCc1ccc(OCc2ccccc2)cc1 |  |  | ED50 (Mus musculus [4]): > 400 mg/kg |
| CNC(=O)[C@@H](NCc1ccc(OCc2ccccc2)cc1)C(C)O (stereo not given in full) |  |  | ED50 (Mus musculus [5]): 34.2 mg/kg |
| CNC(=O)[C@@H](CO)NCc1ccc(OCc2cccc([N+](=O)[O-])c2)cc1 |  |  | ED50 (Mus musculus [6]): > 400 mg/kg |
| C[C@@H](NCc1ccc(OCc2ccncc2)cc1)C(N)=O |  |  | ED50 (Mus musculus [7]): > 400 mg/kg |
| NC(=O)CNCc1ccc(OCc2ccccc2)cc1 | 68.6 | 11.5 | TD50 [9]: 473 mg/kg |
| C[C@@H](NCc1ccc(OCc2ccco2)cc1)C(N)=O | 116 |  |  |
| C[C@H](Nc1cccc(OCc2ccccc2)c1)C(N)=O | 79.7 |  |  |
| O=C1NC(=O)C(c2ccccc2)(c2ccccc2)N1 [PHENYTOIN] | 42.1 | 3.8 | ED50 (Mus musculus [10]): 11.3 mg/kg; TD50 (Mus musculus [11]): 243 mg/kg; ED50 (Mus musculus [12]): > 100 mg/kg; ED50 (Mus musculus [13]): > 200 mg/kg |
| CN(CC(N)=O)Cc1ccc(OCc2cccc(Cl)c2)cc1 | 114 | 70 |  |
| C[C@@H](NCc1ccc(OCC2CC2)cc1)C(N)=O | 124 |  |  |
| C[C@@H](NCc1ccc(OCCCc2ccccc2)cc1)C(N)=O | 19 | 6.7 | ED50 (Mus musculus [10]): 16.2 mg/kg; ED50 (Mus musculus [12]): 35.4 mg/kg; ED50 (Mus musculus [13]): 75.4 mg/kg; TD50 [9]: 584 mg/kg |
| CC[C@H](NCc1ccc(OCc2ccccc2)cc1)C(N)=O | 119 |  |  |
| NC(=O)CNCc1ccccc1 | 490 |  |  |
| C[C@H](Nc1ccccc1OCc1ccccc1)C(N)=O | 210 |  |  |
| C[C@@H](NCc1ccc(/C=C/c2ccccc2)cc1)C(N)=O |  |  | ED50 (Mus musculus [14]): 400 mg/kg |

| Compound | ED50 (Mus musculus [1]) [mg/kg] | ED50 (Mus musculus [8]) [mg/kg] | also measured |
| --- | --- | --- | --- |
| O=C(O)CNCc1ccc(OCc2cccc(Cl)c2)cc1 |  |  | ED50 (Mus musculus [15]): > 400 mg/kg |
| CNC(=O)[C@@H](CO)NCc1ccc(OCc2ccccc2)cc1 |  | 22.8 | ED50 (Mus musculus [5]): 16.3 mg/kg |
| CN(C)C(=O)CNCc1ccc(OCc2cccc(Cl)c2)cc1 |  |  | ED50 (Mus musculus [5]): 54.2 mg/kg |
| NC(=O)CNCc1ccc(OCc2cccc(Cl)c2)cc1 | 107 | 28.5 |  |
| NC(=O)CNC(=O)c1ccc(OCc2cccc(Cl)c2)cc1 |  |  | ED50 (Mus musculus [14]): 400 mg/kg |
| CNC(=O)[C@@H](CO)NCc1ccc(OCc2cccc(C)c2)cc1 | 41.3 | 30.6 | TD50 [9]: 1250 mg/kg |
| CNC(=O)[C@@H](CO)NCc1ccc(OCc2ccc(Cl)cc2)cc1 | 216 |  |  |
| C[C@@H](NCc1ccc(OCC2CCCCC2)cc1)C(N)=O | 131 |  |  |
| C[C@@H](NCc1ccc(OCc2ccccc2Cl)cc1)C(N)=O | 17.4 | 50.8 | TD50 [9]: 525 mg/kg |
| C[C@@H](NCc1ccc(OCCc2ccccc2)cc1)C(N)=O | 24.9 | 12.2 | TD50 [9]: 1120 mg/kg |
| NC(=O)[C@@H](CO)NCc1ccc(OCc2ccccc2)cc1 | 133 |  |  |
| C[C@@H](NCc1ccc(OCc2ccoc2)cc1)C(N)=O | 152 |  |  |
| CN1C(=O)CN=C(c2ccccc2)c2cc(Cl)ccc21 [DIAZEPAM] | 0.29 | 1.2 | ED50 (Mus musculus [10]): 0.62 mg/kg; TD50 (Mus musculus [11]): 6.8 mg/kg; ED50 (Mus musculus [12]): 0.52 mg/kg; ED50 (Mus musculus [13]): 0.58 mg/kg |
| CNC(=O)[C@@H](CCSC)NCc1ccc(OCc2ccccc2)cc1 |  |  | ED50 (Mus musculus [3]): > 400 mg/kg |
| NC(=O)N1c2ccccc2C=Cc2ccccc21 [CARBAMAZEPINE] | 6.7 | 9.8 | ED50 (Mus musculus [10]): 20.1 mg/kg; ED50 (Mus musculus [12]): 40.6 mg/kg; ED50 (Mus musculus [13]): 43.8 mg/kg; TD50 [9]: 106 mg/kg |
| C[C@@H](NCc1ccc(CCc2ccccc2)cc1)C(N)=O | 40.3 | 17.8 | TD50 [9]: 630 mg/kg |
| CNC(=O)[C@H](Cc1ccccc1)NCc1ccc(OCc2ccccc2)cc1 | 61.2 |  |  |
| CNC(=O)[C@H](CCSC)NCc1ccc(OCc2ccccc2)cc1 | 239 |  |  |

— ChEMBL document CHEMBL1131598, “Synthesis and anticonvulsant activity of a new class of 2-[(arylalky)amino]alkanamide derivatives” (J Med Chem, 1998)
